Test results taken from ChEMBL document CHEMBL4364301 (Eur J Med Chem, 2019).

What was measured:
Format in all cases: functional
[1] = tested on: LNCaP; experiment: Antiproliferative activity against human LNCAP cells assessed as reduction in cell growth incubated for 96 hrs by propidium iodide based 2D monolayer assay
Method in brief: (§1)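 After 24 h recovery, compound in medium or medium alone (control wells) was added at 10 half-log concentrations from 0.0032 to 100 µM, in triplicate, with at most 0.3% DMSO. After 96 h, wells were PBS-washed, stained with 7 µg/ml PI and 0.1% Triton X-100, and fluorescence read at 530/620 nm. IC50 came from a 4-parameter fit, geometric mean.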

[2] = tested on: VCaP; experiment: Antiproliferative activity against human VCaP cells assessed as reduction in cell growth incubated for 96 hrs by propidium iodide based 2D monolayer assay
Method in brief: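 VCaP cells in RPMI 1640 with 10% FCS at 37 °C, 5% CO2, seeded 4,000–20,000 cells/well and left 24 h before dosing. Compounds from DMSO stocks were diluted in half-log steps in medium, 10 concentrations 0.0032–100 μM, triplicate wells, max 0.3% DMSO. After 96 h, cells were washed, stained with 7 μg/ml propidium iodide plus 0.1% Triton X-100 for 1–2 h at room temperature, and fluorescence read at ex 530/em 620 nm.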

[3] = tested on: DU-145; experiment: Antiproliferative activity against human DU145 cells assessed as reduction in cell growth incubated for 96 hrs by propidium iodide based 2D monolayer assay; settings: DU-145, 96 h; method in brief: as §1
[4] = tested on: CWR22R; experiment: Antiproliferative activity against human 22Rv1 cells assessed as reduction in cell growth incubated for 96 hrs by propidium iodide based 2D monolayer assay; settings: 22Rv1, 96 h; method in brief: as §1

CC(O)(CSc1ccc(F)cc1)C(=O)Nc1ccc(S(F)(F)(F)(F)F)cc1 (racemic)
IC50 [1]: 12.5 µM
IC50 [2]: 23 µM
IC50 [3]: 25.4 µM
IC50 [4]: 13.5 µM

CC(O)(COc1cccc(S(F)(F)(F)(F)F)c1)C(=O)Nc1ccc(C#N)cc1C(F)(F)F (racemic)
IC50 [1]: 9.9 µM
IC50 [2]: 10.3 µM
IC50 [3]: 16.3 µM
IC50 [4]: 11.6 µM
